Measured values from ChEMBL document CHEMBL4811236, “New class of hantaan virus inhibitors based on conjugation of the isoindole fragment to (+)-camphor or (-)-fenchone hydrazonesv” (Bioorg Med Chem Lett, 2021).

Columns and labels:
[1] = tested on: Orthohantavirus hantanense; assay: Antiviral activity against Hantaan 76-118 pseudovirus infected in MDCK cells assessed as reduction in virus replication incubated for 48 hrs by luminescence assay; format: functional, organism-based
[2] = Cytotoxicity against MDCK cells by MTT assay; format: cell-based, Canis lupus familiaris; details: dog
[3] = Cytotoxicity against human HEK293T cells measured after 72 hrs by MTT assay; format: cell-based, HEK-293T
Outline: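 HEK293T cells were exposed to compounds for 72 h. CC50 was the concentration causing 50% cell death, reported as M ± I95, n = 3.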

[4] = Selective index, ratio of CC50 for HEK293T cells to IC50 for antiviral activity against pseudotyped recombinant vesicular stomatitis virus delta G Gn-Gc infected HEK293T cells; format: toxicity; details: human, read-out: Ratio CC50/IC50
Outline: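 Selectivity index was calculated as CC50 (HEK293T, 72 h exposure) divided by IC50 against rVSV-ΔG-Gn-Gc pseudovirus in HEK293T cells.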

[5] = tested on: Vesicular stomatitis virus; assay: Antiviral activity against pseudotyped recombinant vesicular stomatitis virus delta G Gn-Gc infected HEK293T cells assessed as reduction in virus replication incubated for 48 hrs by luminescence assay; format: functional, organism-based; details: HEK-293T
Outline: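 Gn-Gc-pseudotyped VSV-ΔG particles were made by transfecting HEK293T cells with a Hantaan 76–118 Gn-Gc plasmid, adding VSV-ΔG-G after 48 h, and harvesting the supernatant 48 h later. Pseudovirus (500,000 RLU) was preincubated with a range of compound concentrations for 1 h, then a HEK293T cell suspension was added. IC50 reported as M ± I95, n = 3.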

[6] = Selective index, ratio of CC50 for MDCK cells to IC50 for Hantaan 76-118; format: toxicity; details: dog, read-out: Ratio CC50/IC50
[7] = tested on: Orthohantavirus hantanense; assay: Antiviral activity against HTNV strain 76-118 infected african green monkey Vero E6 cells measured after 3 days by plaque-formation assay; format: functional, organism-based; details: 76-118, Vero C1008, 72 h
[8] = Orthohantavirus hantanense, 76-118, MDCK, 48 h, read-out: IC50

| SMILES | IC50 ([1]; mdck) | CC50 at 336 h [2] [µM] | CC50 at 72 h [3] [µM] | IC50 [1, 8] [µM] | selectivity ratio [4] | IC50 [5] [µM] | selectivity ratio [6] | EC50 [7] [µM] |
| --- | --- | --- | --- | --- | --- | --- | --- | --- |
| NC(=O)c1ncn([C@@H]2O[C@H](CO)[C@@H](O)[C@H]2O)n1 [RIBAVIRIN] | Not Active | 20 |  |  |  |  |  |  |
| COc1ccc(N2CC34C=CC(C)(O3)C(C(=O)N/N=C3\C(C)(C)[C@H]5CC[C@]3(C)C5)C4C2=O)cc1 (mixture of isomers) |  | 292 | 152 | 30 | 2 | 74 | 9 |  |
| CC12C=CC3(CN(CCc4ccccc4)C(=O)C3C1C(=O)N/N=C1\C[C@H]3CC[C@]1(C)C3(C)C)O2 (mixture of isomers) |  | 195 | 216 | 42 | 3 | 69 | 4 |  |
| CCCCN1CC23C=CC(C)(O2)C(C(=O)N/N=C2\C[C@H]4CC[C@]2(C)C4(C)C)C3C1=O (mixture of isomers) |  | 246 |  | 26 |  |  | 9 |  |
| CC12C=CC3(CN(c4ccc(Br)cc4)C(=O)C3C1C(=O)N/N=C1\C(C)(C)[C@H]3CC[C@]1(C)C3)O2 (mixture of isomers) | Not Active | 80 | 78 |  |  | 65 |  |  |
| CCN1CC23C=CC(O2)C(C(=O)N/N=C2\C[C@H]4CC[C@]2(C)C4(C)C)C3C1=O (mixture of isomers) | Not Active | 250 | 1070 |  |  | 790 |  |  |
| CC1(C)[C@@H]2CC[C@@]1(C)/C(=N/NC(=O)C1C3C=CC4(CN(Cc5ccccc5)C(=O)C14)O3)C2 (mixture of isomers) | Not Active | 250 | 860 |  |  | 750 |  |  |
| CSc1nc2[nH]nc([N+](=O)[O-])c(=O)n2n1 |  | 368 | 1510 | 14 | 4 | 408 | 26 |  |
| CC12CCC3(CN(c4ccccc4)C(=O)C3C1C(=O)N/N=C1\C[C@H]3CC[C@]1(C)C3(C)C)O2 (mixture of isomers) |  | 130 | 1450 | 20 | 3 | 375 | 6 |  |
| COc1ccc(N2CC34C=CC(C)(O3)C(C(=O)N/N=C3\C[C@H]5CC[C@]3(C)C5(C)C)C4C2=O)cc1 (mixture of isomers) |  | 120 |  | 19 |  |  | 6 |  |
| CC12C=CC3(CN(c4ccc(Br)cc4)C(=O)C3C1C(=O)N/N=C1\C[C@H]3CC[C@]1(C)C3(C)C)O2 (mixture of isomers) | Not Active | 78 | 175 |  |  | 120 |  |  |
| CC(C)N1CC23C=CC(C)(O2)C(C(=O)N/N=C2\C[C@H]4CC[C@]2(C)C4(C)C)C3C1=O (mixture of isomers) |  | 250 | > 2500 | 92 | 5 | 468 | 3 |  |
| CCC12C=CC3(CN(c4ccccc4)C(=O)C3C1C(=O)N/N=C1\C(C)(C)[C@H]3CC[C@]1(C)C3)O2 (mixture of isomers) |  | 120 |  | 40 |  |  | 3 |  |
| O=c1c2ncn([C@@H]3O[C@H](CO)[C@@H](O)[C@H]3O)c2ncn1-c1cccc(F)c1 |  |  |  |  |  |  |  | 94 |
| CC1(C)[C@@H]2CC[C@@]1(C)/C(=N/NC(=O)C1C3OC4(CN(c5ccccc5)C(=O)C14)C1OC31)C2 (mixture of isomers) |  | 195 | 1040 | 37 | 5 | 195 | 5 |  |
| CC12C=CC3(CN(c4ccccc4)C(=O)C3C1C(=O)N/N=C1\C(C)(C)[C@H]3CC[C@]1(C)C3)O2 (mixture of isomers) |  | 1060 | 1180 | 7.6 | 3 | 431 | 140 |  |
| CC12C=CC3(CN(c4ccccc4)C(=O)C3C1C(=O)N/N=C1\CC3CCC1C3)O2 (mixture of isomers) |  | 269 |  | 28 |  |  | 9 |  |
| CC12C=CC3(CN(Cc4ccccc4)C(=O)C3C1C(=O)N/N=C1\C[C@H]3CC[C@]1(C)C3(C)C)O2 (mixture of isomers) |  | 245 | 335 | 33 | 2 | 147 | 7 |  |
| CC1(C)[C@@H]2CC[C@@]1(C)/C(=N/NC(=O)c1cccc3c1C(=O)N(Cc1ccccc1)C3)C2 | Not Active | > 300 |  |  |  |  |  |  |
| CC12C=CC3(CN(c4ccccc4)C(=O)C3C1C(=O)N/N=C1\C[C@H]3CC[C@]1(C)C3(C)C)O2 (mixture of isomers) |  | 142 | 448 | 14 | 4 | 96 | 10 |  |
| COCCN1CC23C=CC(O2)C(C(=O)N/N=C2\C[C@H]4CC[C@]2(C)C4(C)C)C3C1=O (mixture of isomers) | Not Active | 250 | 1030 |  |  | > 800 |  |  |
| CC1(C)[C@@H]2CC[C@@]1(C)/C(=N/NC(=O)c1ccccc1)C2 | Not Active | > 150 | 1100 |  |  | 780 |  |  |
